Source: PMC10053325 (Cell chemical biology, 2020)
Where a chain is given by its changes, count along the chain named.

How the values were obtained:
[1] = tested on: isogenic HCT116 R361H cells; assay: Colony formation assay; type: cell-based, human; conditions: TGF-β 10 ng/mL, Ro-31-8220 1 μM, Go-6983 10 μM, 15-day treatment
How it was run: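 Single-cell suspensions seeded at 1,000 to 2,000 cells/well in 6-well plates, treated next day with TGF-β, test compound, or the combination. Agent-containing medium renewed every 3 days for 15 days. Colonies stained with crystal violet and colony area quantified from images. Mean ± SD, three independent experiments; Student's t-test.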

[2] = molecular target: SMAD4^R361H interaction with R-SMADs (Homo sapiens, UniProt Q13485, R361H); assay: R-SMADs selectivity profiling by TR-FRET; type: binding; conditions: dose-response AUC; SMAD1/2/3/5/8
[3] = molecular target: SMAD4^D351H/SMAD3 PPI (Homo sapiens, UniProt Q13485, D351H); assay: GST pull-down assay of GST-SMAD4-D351H with VF-SMAD3 in cell lysate; type: binding; conditions: versus DMSO control
How it was run: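 HEK293T cells co-transfected with Venus-flag-SMAD3 and mutant GST-SMAD4 and lysed after 48 h in 0.5% Triton X-100 buffer (20 mM Tris-HCl, 150 mM NaCl, 5% glycerol, 2 mM EDTA). Lysate incubated with test compound 3 h rotating at 4°C, then glutathione beads 2 h at 4°C. Beads washed three times, boiled in SDS buffer, and bound SMAD3 detected by western blot.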

[4] = molecular target: T1, SMAD4^R361H-SMAD3 PPI (Homo sapiens, UniProt Q13485, R361H); assay: TR-FRET assay for SMAD4^R361H/SMAD3 PPI in HEK293T cell lysate; type: binding; conditions: primary screening, compounds 20 μM
Target sequence in this assay (P84022 whole entry partner, one chain of several): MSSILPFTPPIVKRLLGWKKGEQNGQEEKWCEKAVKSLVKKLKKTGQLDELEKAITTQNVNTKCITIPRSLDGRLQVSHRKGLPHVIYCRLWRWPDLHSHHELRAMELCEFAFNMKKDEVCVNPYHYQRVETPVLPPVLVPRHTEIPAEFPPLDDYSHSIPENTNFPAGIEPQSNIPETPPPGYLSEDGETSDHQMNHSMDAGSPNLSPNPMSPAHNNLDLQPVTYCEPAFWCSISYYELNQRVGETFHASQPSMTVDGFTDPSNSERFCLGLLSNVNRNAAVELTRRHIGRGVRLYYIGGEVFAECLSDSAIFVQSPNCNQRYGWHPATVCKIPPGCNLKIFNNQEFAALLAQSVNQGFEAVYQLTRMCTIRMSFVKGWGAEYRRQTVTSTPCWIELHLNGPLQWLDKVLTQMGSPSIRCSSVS

[5] = molecular target: T2, SMAD4^R361H (Homo sapiens, UniProt Q13485, R361H); assay: Cycloheximide; type: cell-based; conditions: RCM-1 cells, CHX chase
T2 sequence (Q13485 1-552 R361H): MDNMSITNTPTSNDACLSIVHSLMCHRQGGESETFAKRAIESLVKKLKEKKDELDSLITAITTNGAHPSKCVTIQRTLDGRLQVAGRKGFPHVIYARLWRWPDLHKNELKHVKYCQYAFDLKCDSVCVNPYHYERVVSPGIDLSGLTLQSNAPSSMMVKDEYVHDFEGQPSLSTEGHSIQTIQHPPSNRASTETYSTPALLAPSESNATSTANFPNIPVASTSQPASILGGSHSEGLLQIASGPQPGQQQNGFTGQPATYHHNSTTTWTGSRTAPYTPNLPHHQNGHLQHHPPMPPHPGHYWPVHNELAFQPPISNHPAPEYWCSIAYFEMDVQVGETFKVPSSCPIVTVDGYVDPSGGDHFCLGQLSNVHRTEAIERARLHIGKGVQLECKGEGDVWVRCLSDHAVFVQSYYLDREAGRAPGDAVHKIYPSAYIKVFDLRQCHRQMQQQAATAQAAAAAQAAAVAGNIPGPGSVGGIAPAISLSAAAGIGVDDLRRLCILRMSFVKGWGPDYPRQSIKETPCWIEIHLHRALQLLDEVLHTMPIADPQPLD
How it was run: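 RCM-1 cells grown 24 h in 24-well plates, then given 100 μg/mL cycloheximide with test compound or DMSO. At each time point cells scraped into 2X SDS sample buffer and boiled 5 min. Run on 10% SDS-PAGE and blotted with anti-SMAD4; SMAD4 densitometry normalized to β-actin. Performed three times.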

[6] = tested on: isogenic HCT116 R361H cells; assay: Flow cytometry-based cell-cycle analysis; parameters: species or system human; conditions: TGF-β 10 ng/mL, Ro-31-8220 1 μM, Go-6983 10 μM
How it was run: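 Cells serum-starved 24 h, then placed in 10% FBS medium with TGF-β (10 ng/mL) and/or test compound for 24 h. Fixed in 70% ethanol overnight at 4°C, RNase-treated (1 mg/ml, 30 min, 37°C), stained with 40 μg/ml PI for 30 min. 5,000 cells per sample analysed by flow cytometry; % G1/S given as mean ± SD of three independent experiments.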

[7] = molecular target: T1, SMAD4^R361H-SMAD3 PPI; assay: Endogenous co-immunoprecipitation of SMAD4 complex in RCM-1 cells; type: cell-based; conditions: 10 μM for 8 h, endogenous proteins
How it was run: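 RCM-1 cells in 100 mm dishes exposed to 10 μM test compound or DMSO for 8 h, then lysed in PBS by sonication. About 1.5 mg total protein per IP incubated with antibody overnight at 4 °C, then with protein […] agarose beads 4 h at 4 °C. Beads washed four times in PBS; eluates probed for SMAD3 by western blot.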
Target sequence in this assay (P84022 2-425 partner limits assumed, one chain of several): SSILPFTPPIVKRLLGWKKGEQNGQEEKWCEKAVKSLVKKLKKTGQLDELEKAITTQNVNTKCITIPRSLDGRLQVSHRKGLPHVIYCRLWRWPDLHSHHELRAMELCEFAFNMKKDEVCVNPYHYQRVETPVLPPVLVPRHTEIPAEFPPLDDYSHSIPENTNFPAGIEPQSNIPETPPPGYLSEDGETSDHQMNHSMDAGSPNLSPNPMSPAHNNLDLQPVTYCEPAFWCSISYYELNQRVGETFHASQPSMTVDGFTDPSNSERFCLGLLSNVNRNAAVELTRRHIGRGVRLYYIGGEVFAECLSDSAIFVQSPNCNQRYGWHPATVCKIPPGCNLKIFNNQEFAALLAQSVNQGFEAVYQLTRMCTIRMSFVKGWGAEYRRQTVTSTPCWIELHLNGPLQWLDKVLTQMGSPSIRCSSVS

[8] = molecular target: T3, SMAD4 WT (Homo sapiens, UniProt Q13485); assay: Cellular thermal shift assay; type: cell-based; conditions: HCT116 cells, 10 μM for 8 h, compared with the DMSO control
T3 sequence (Q13485 1-552): T2 sequence (Q13485 1-552 R361H) with H361R
How it was run: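 Cells at 60% confluency in 100 mm dishes given 10 μM test compound for 8 h. Pellets in PBS aliquoted and heated at 45~65 °C for 3 min, lysed by three liquid nitrogen/25 °C freeze-thaw cycles, spun 20,000g for 20 min at 4 °C. Soluble SMAD protein western-blotted with actin loading control. Thermal curves from densitometry; mean ± SD, three independent experiments.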

[9] = tested on: isogenic HCT116 R361H cells; assay: Transcriptome profiling; type: cell-based, human; conditions: TGF-β 10 ng/mL, compound 1 μM
[10] = tested on: isogenic HCT116 cells (SMAD4 R361H, null); assay: Western blot of TGF-β-induced p15, p21, N-cadherin and Vimentin proteins; type: cell-based, human; conditions: R361H mutant cells, TGF-β 10 ng/mL, compound 1 μM
How it was run: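 Isogenic HCT116 SMAD4-null or R361H cells treated with TGF-β (10 ng/mL) and/or test compound (1 μM). Lysates run on 10% SDS-PAGE and transferred to nitrocellulose (100 V, 2 h, 4°C). Membranes blocked 1 h in 5% milk/TBST, probed overnight at 4°C, and developed by chemiluminescence. Representative of three independent experiments.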

[11] = tested on: isogenic HCT116 cells (SMAD4 WT, null, R361H); assay: Cell viability assay; type: cell-based, human
How it was run: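 Isogenic HCT116 WT, SMAD4-null and R361H cells given TGF-β (10 ng/mL), test compound, or both; vehicle/DMSO controls. CellTiter-Blue added and incubated at 37°C. Fluorescence read at Ex 545/Em 615 nm, medium-only blank subtracted, normalized to untreated controls (% C). Mean ± SD of three independent experiments; Student's t-test.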

[12] = tested on: SMAD4/SMAD3 transcriptional activity (SBE-luc); assay: SBE-driven luciferase reporter assay; type: cell-based, human; conditions: isogenic HCT116 R361H cells pre-treated with compound
How it was run: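 […] cells in 6-well plates co-transfected with SBE4-Luc (1 μg) and Renilla (0.1 μg) plasmids. After 24 h, cells pretreated 6 h with test compound, then stimulated with TGF-β for 18 h. Dual-Glo read-out as Firefly/Renilla ratio, expressed as TGF-β-induced fold-of-change; assays repeated three times.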

SMAD4^R361H interaction with R-SMADs, sequence (P84022 whole entry partner, one chain of several): as the sequence (P84022 whole entry partner, one chain of several) above
SMAD4^D351H/SMAD3 PPI, sequence (Q13485 whole entry D351H): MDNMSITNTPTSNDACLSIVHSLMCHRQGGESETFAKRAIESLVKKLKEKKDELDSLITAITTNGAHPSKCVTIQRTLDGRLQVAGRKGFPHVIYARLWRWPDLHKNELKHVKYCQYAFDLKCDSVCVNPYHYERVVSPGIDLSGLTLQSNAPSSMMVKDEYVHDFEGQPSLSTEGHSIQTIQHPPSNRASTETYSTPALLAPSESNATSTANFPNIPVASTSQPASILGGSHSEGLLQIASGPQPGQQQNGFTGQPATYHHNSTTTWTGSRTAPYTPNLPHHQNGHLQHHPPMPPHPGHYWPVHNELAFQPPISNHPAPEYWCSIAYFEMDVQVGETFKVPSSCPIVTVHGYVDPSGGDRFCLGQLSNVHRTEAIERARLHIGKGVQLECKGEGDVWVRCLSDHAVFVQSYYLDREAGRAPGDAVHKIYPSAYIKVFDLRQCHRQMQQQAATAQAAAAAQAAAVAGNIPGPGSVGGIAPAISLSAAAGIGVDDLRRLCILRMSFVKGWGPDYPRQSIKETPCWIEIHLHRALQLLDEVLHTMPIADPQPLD
SMAD4^D351H/SMAD3 PPI, sequence (P84022 whole entry partner): as the sequence (P84022 whole entry partner, one chain of several) above

## COc1ccc2c(c1)c(C1=C(c3c[nH]c4ccccc34)C(=O)NC1=O)cn2CCCN(C)C [Go-6983]
[1]
  colony area in combination with TGF-β: A similar effect
[2]
  compound-induced TR-FRET signal for SMAD4^R361H with SMAD3 compared with other R-SMADs: significantly higher
[3]
  SMAD3 level in the D351H GST pull-down complex: significantly restored
[4]
  potentiation effect (ΔTR-FRET) compared with the DMSO control: > 40%

## Cn1cc(C2=C(c3cn(CCCSC(=N)N)c4ccccc34)C(=O)NC2=O)c2ccccc21 [Ro-31-8220]
[5]
  SMAD4^R361H protein half-life compared with DMSO control: no significant difference
[5]; compound-treated
  SMAD4^R361H protein half-life: about 2 h
[1]
  colony area in combination with TGF-β: significantly decreased colony area
[6]
  sensitivity to TGF-β-induced G1/S cell-cycle arrest: regained sensitivity
[7]
  amount of SMAD3 in the SMAD4-R361H immune-complex: drastically restored
[2]
  compound-induced TR-FRET signal for SMAD4^R361H with SMAD3 compared with other R-SMADs: significantly higher
[8]
  increase of Tm (ΔTm) of SMAD4 WT: but not WT or SMAD3
[9]
  response to TGF-β in terms of DEGs: reestablished to a similar degree to that of WT cells
[3]
  SMAD3 level in the D351H GST pull-down complex: significantly restored
[10]
  TGF-β-induced expression of p15, p21, N-cadherin and Vimentin proteins: significant increase
[11]; SMAD4 R361H cells, with TGF-β 10 ng/mL, Ro-31-8220 1 μM, Go-6983 10 μM
  sensitivity to TGF-β-induced growth suppression (cell viability): restored the sensitivity
[11]; SMAD4 WT, null and R361H cells, 1 μM
  growth inhibition, compound alone: did not result in any significant growth inhibition
[12]
  TGF-β-induced SBE-luc activity: restored to a level similar to that of the WT cells
[4]
  potentiation effect (ΔTR-FRET) compared with the DMSO control: > 40%
